This note sets out measurements from ChEMBL document CHEMBL3425481, “Design, synthesis and anticancer activity of matrine-1H-1,2,3-triazole-chalcone conjugates” (Bioorg Med Chem Lett, 2015).

Test [1] is described as follows: Antiproliferative activity against mouse NIH/3T3 cells assessed as inhibition of cell proliferation incubated for 48 hrs by CCK8 assay. Format: cell-based. Particulars: NIH3T3, 48 h. The essentials: (§1)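 Human A549 lung, Hela cervical, Bel-7402 hepatocellular and MCF-7 breast cancer cells, plus mouse embryo fibroblast NIH3T3, tested for anti-proliferative activity by CCK-8 assay. For the matrine combination tests, the chalcone and matrine were used at a 1:1 molar ratio; values given as IC50.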
In general terms: Tetrazolium dyes change colour on reduction, which living cells bring about.

A short description of test [2]: Antiproliferative activity against human Bel7402 cells assessed as inhibition of cell proliferation incubated for 48 hrs in presence of matrine by CCK8 assay. In kind it is functional, cell-based. Particulars: Bel-7402, 48 h. Put shortly:
as §1

In test [3] the test system is MCF7. The test can be described thus: Antiproliferative activity against human MCF7 cells assessed as inhibition of cell proliferation incubated for 48 hrs by CCK8 assay. The settings on record: MCF7, 48 h. In kind it is functional, cell-based. The essentials:
as §1

Test [4] concerns HeLa. Briefly: Antiproliferative activity against human HeLa cells assessed as inhibition of cell proliferation incubated for 48 hrs by CCK8 assay. In kind it is functional, cell-based. Put shortly:
as §1

In test [5] the test system is A549. The test can be described thus: Antiproliferative activity against human A549 cells assessed as inhibition of cell proliferation incubated for 48 hrs in presence of matrine by CCK8 assay. Format: functional, cell-based. The settings on record: A549, 48 h. Put shortly:
as §1

Test [6] has as its system MCF7. Briefly: Antiproliferative activity against human MCF7 cells assessed as inhibition of cell proliferation incubated for 48 hrs in presence of matrine by CCK8 assay. Particulars: MCF7, 48 h. Format: functional, cell-based. Put shortly:
as §1

Test [7] relates to A549. Briefly: Antiproliferative activity against human A549 cells assessed as inhibition of cell proliferation incubated for 48 hrs by CCK8 assay. Format: functional, cell-based. The settings on record: A549, 48 h. Put shortly:
as §1

The test system of test [8] is HeLa. Briefly: Antiproliferative activity against human HeLa cells assessed as inhibition of cell proliferation incubated for 48 hrs in presence of matrine by CCK8 assay. In kind it is functional, cell-based. Put shortly: as §1
Test [9] has as its system A549. The test can be described thus: Induction of apoptosis in human A549 cells at 15 to 50 uM incubated for 24 hrs by Annexin V-FITC/propidium iodide double staining based flow cytometry. In kind it is functional. Put shortly: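 A549 cells exposed for 24 h at three concentrations alongside a 0.1% DMSO control. Cells double-stained with Annexin V-FITC/propidium iodide and analysed by flow cytometry. Early apoptosis was read from the lower-right quadrant and late apoptosis from the upper-right, and both were summed. Done in triplicate, with statistics compared to control.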
In general terms: A flow cytometer gives signals particle by particle.

The nature of test [10]: Antiproliferative activity against human Bel7402 cells assessed as inhibition of cell proliferation incubated for 48 hrs by CCK8 assay. In kind it is functional, cell-based. Particulars: Bel-7402, 48 h. Put shortly:
as §1

Test [11] concerns A549. Briefly: Antitumor activity against human A549 cells xenografted in Balb/ca-nu mouse assessed as tumor growth inhibition at 5 mg/kg, iv dosed every 3 days for total of 7 dosing rounds measured on day 14 after treatment. Format: functional. The settings on record: read-out: TGI. Put shortly:
(§2)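 A549 xenograft in mice, dosed by tail vein injection every 3 days; vehicle saline plus 0.2% Tween 80. n = 8 per treatment group, 6 in the vehicle group. Mean ± SE.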
On the technique in general: A xenograft is tissue or cells of one species grown in another, often human tumour cells in immunodeficient mice.

Test [12] deals with A549. Briefly: Antitumor activity against human A549 cells xenografted in Balb/ca-nu mouse assessed as tumor growth inhibition at 5 mg/kg, iv dosed every 3 days for total of 7 dosing rounds measured on day 16 after treatment. Format: functional. The settings on record: read-out: TGI. Put shortly: as §2
The test system of test [13] is A549. Briefly: Antitumor activity against human A549 cells xenografted in Balb/ca-nu mouse assessed as tumor growth inhibition at 5 mg/kg, iv dosed every 3 days for total of 7 dosing rounds measured on day 20 after treatment. In kind it is functional. The settings on record: read-out: TGI. Put shortly:
as §2

Test [14] concerns A549. The test can be described thus: Antitumor activity against human A549 cells xenografted in Balb/ca-nu mouse assessed as tumor growth inhibition at 5 mg/kg, iv dosed every 3 days for total of 7 dosing rounds measured on day 12 after treatment. Format: functional. Particulars: read-out: TGI. The essentials: as §2
The subject of test [15] is A549. The test can be described thus: Antitumor activity against human A549 cells xenografted in Balb/ca-nu mouse assessed as tumor growth inhibition at 10 mg/kg, iv dosed every 3 days for total of 7 dosing rounds measured on day 8 after treatment. Format: functional, organism-based. The arrangement: dose 10 mg/kg. Put shortly:
as §2

The test system of test [16] is A549. The test can be described thus: Antitumor activity against human A549 cells xenografted in Balb/ca-nu mouse assessed as tumor growth inhibition at 5 mg/kg, iv dosed every 3 days for total of 7 dosing rounds measured on day 18 after treatment. Format: functional. Particulars: read-out: TGI. The essentials: as §2
In test [17] the test system is A549. The test can be described thus: Antitumor activity against human A549 cells xenografted in Balb/ca-nu mouse assessed as tumor growth inhibition at 5 mg/kg, iv dosed every 3 days for total of 7 dosing rounds measured on day 10 after treatment. In kind it is functional. The settings on record: read-out: TGI. Put shortly:
as §2

Active and inactive are the calls of the source. No cut-off for these calls is given here.

Broadly, the IC50 is the concentration that gives 50% inhibition. Turning to `C#CCOc1ccc(C(=O)/C=C/c2ccccc2)c(O)c1`, the half-maximal inhibitory concentration (IC50) in test [1] was 66.6 µM; in test [2], above 50 µM; in [3] it was above 50 µM; in test [4], above 50 µM; in [5], above 50 µM; in test [6], above 50 µM. The 50% inhibitory concentration (IC50) in [7] and in [8] was above 50 µM throughout.
On to `O=C1CCC[C@@H]2[C@H]3CCCN4CCC[C@@H](CN12)[C@@H]34` [MATRINE], for which the IC50 in test [3], in test [4], in test [10] and in test [7] was above 50 µM in each case. Further, in test [9], the Activity was 28.4%.
For the compound `CC(=O)O[C@H]1C(=O)[C@@]2(C)[C@H]([C@H](OC(=O)c3ccccc3)[C@]3(O)C[C@H](OC(=O)[C@H](O)[C@@H](NC(=O)c4ccccc4)c4ccccc4)C(C)=C1C3(C)C)[C@]1(OC(C)=O)CO[C@@H]1C[C@@H]2O` [PACLITAXEL], the results for the 50% inhibitory concentration (IC50) in test [1], in [4] and in [7] were 20 µM, 0.38 µM and 2.82 µM, respectively. Moreover, the inhibition in vivo at 5 mg/kg in test [11] was found to be 79.5%; in test [12] it was 85.4%; in [13] it was 89.1%; in test [14], 70.4%; in [16] it was 88.9%; in test [17] it was 58.3%. In addition, the TGI entry in test [15] was “Active”.
